Measurements taken from ChEMBL document CHEMBL1148495, “Racemic and chiral sulfoxides as potential prodrugs of the COX-2 inhibitors Vioxx and Arcoxia” (Bioorg Med Chem Lett, 2006).
≈ marks a conversion by molar mass, not a printed value.

Legend:
[1] = Solubility in PBS at pH 7.2; format: physicochemical
Rattus norvegicus [2] = experiment: Inhibition of yeast-induced pyresis in Wistar rat at 1 mg/kg, po; format: functional
How it was run: (§1)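 Yeast-induced pyresis, an acute model run as a therapeutic protocol. Compounds were given as a single oral dose. Temperature was recorded at 1 h intervals from 1 to 5 h after dosing and expressed as % inhibition.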

[3] = AUC(0-t) in Wistar rat at 1 mg/kg, po; format: ADME, organism-based; set-up: dose 1 mg/kg, route oral; conditions: plasma
How it was run: (§2)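 Male Wistar rats given a single oral dose of 1 mg/kg as a suspension in 0.5% methylcellulose with 0.1% Tween 80. Plasma levels of sulfoxide prodrug and sulfone parent were followed over time. Cmax, tmax and AUC0-t are reported as means (n = 2–3) with SD.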

[4] = Solubility in SGF at pH 1.8; format: physicochemical
Rattus norvegicus [5] = experiment: Inhibition of adjuvant-induced arthritis in Wistar rat at 0.3 mg/kg, po; format: functional
How it was run: (§3)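 Adjuvant-induced arthritis in male Wistar rats, therapeutic protocol. Compounds were given orally once daily for 7 days, starting on day 14 after arthritis induction. Paw edema was measured 24 h after the last dose and expressed as % inhibition.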

[6] = Cmax in Wistar rat at 1 mg/kg, po; format: ADME, organism-based; set-up: dose 1 mg/kg, route oral; conditions: in vivo; how it was run: as §2
Liver microsomes [7] = experiment: Stability in rat liver microsomes; format: ADME, Microsome
How it was run: (§4)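 Compound at 5 µM was incubated with human or rat liver microsomes (1 mg/mL microsomal protein) for 30 min at 37 °C. Result is given as % metabolism.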

[8] = Tmax in Wistar rat at 1 mg/kg, po; format: ADME, organism-based; set-up: dose 1 mg/kg, route oral; conditions: in vivo; how it was run: as §2
Liver microsomes [9] = experiment: Stability in human liver microsomes; format: ADME, Microsome; how it was run: as §4
[10] = target: T1, Prostaglandin G/H synthase 2 (Homo sapiens, UniProt P35354); experiment: Inhibition of COX2 in human whole blood; format: tissue-based
T1 sequence (P35354 whole entry): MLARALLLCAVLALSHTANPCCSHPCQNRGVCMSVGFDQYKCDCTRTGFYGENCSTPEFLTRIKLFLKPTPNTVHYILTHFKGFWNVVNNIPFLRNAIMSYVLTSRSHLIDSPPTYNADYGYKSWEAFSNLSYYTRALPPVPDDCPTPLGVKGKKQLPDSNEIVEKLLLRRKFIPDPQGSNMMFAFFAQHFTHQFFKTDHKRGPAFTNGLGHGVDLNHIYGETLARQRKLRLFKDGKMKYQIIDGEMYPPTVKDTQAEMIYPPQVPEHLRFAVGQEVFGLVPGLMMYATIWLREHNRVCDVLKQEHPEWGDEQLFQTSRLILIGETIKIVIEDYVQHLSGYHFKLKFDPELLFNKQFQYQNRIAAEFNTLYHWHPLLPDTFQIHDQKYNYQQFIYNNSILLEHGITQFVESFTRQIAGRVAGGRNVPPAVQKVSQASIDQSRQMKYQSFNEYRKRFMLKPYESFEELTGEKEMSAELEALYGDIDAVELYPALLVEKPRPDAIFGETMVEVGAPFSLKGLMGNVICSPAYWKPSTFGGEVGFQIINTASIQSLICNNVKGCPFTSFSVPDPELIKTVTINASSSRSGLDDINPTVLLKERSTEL

Rattus norvegicus [11] = experiment: Tmax for parent compound after prodrug dosing in Wistar rat at 1 mg/kg, po; format: ADME, organism-based; set-up: dose 1 mg/kg, route oral; conditions: in vivo; how it was run: as §2
Rattus norvegicus [12] = experiment: AUC(0-t) for parent compound after prodrug dosing in Wistar rat at 1 mg/kg, po; format: ADME, organism-based, Plasma; set-up: dose 1 mg/kg, route oral; conditions: in vivo; how it was run: as §2
Rattus norvegicus [13] = experiment: Cmax for parent compound after prodrug dosing in Wistar rat at 1 mg/kg, po; format: ADME, organism-based; set-up: dose 1 mg/kg, route oral; conditions: in vivo; how it was run: as §2
[14] = target: T2, Prostaglandin G/H synthase 2 (Homo sapiens) (UniProt P35354); experiment: Inhibition of COX2 in human whole blood at 10 uM; format: tissue-based
T2 sequence (whole entry): T1 sequence (P35354 whole entry)

Rattus norvegicus [15] = experiment: Inhibition of yeast-induced pyresis in Wistar rat at 3 mg/kg, po; format: functional; how it was run: as §1
Rattus norvegicus [16] = experiment: Inhibition of adjuvant-induced arthritis in Wistar rat at 1 mg/kg, po; format: functional; how it was run: as §3

CS(=O)(=O)c1ccc(C2=C(c3ccccc3)C(=O)OC2)cc1 [ROFECOXIB]
solubility [1]: 15 µg/mL (≈ 47.7 µM)
inhibition in vivo at 1 mg/kg (Rattus norvegicus [2]): 48%
AUC(0-t) [3]: 531 ng·h/mL
solubility [4]: 16 µg/mL (≈ 50.9 µM)
inhibition in vivo at 0.3 mg/kg (Rattus norvegicus [5]): 41%
Cmax [6]: 237 ng/mL
Stability (Liver microsomes [7]): 38%
Tmax [8]: 24 min

C[S@+]([O-])c1ccc(C2=C(c3ccccc3)C(=O)OC2)cc1
Stability (Liver microsomes [9]): 4%
Stability (Liver microsomes [7]): 40%

Cc1ccc(-c2ncc(Cl)cc2-c2ccc([S@+](C)[O-])cc2)cn1
Stability (Liver microsomes [9]): 2%
IC50 [10]: 3.5 µM
Stability (Liver microsomes [7]): 17%

C[S+]([O-])c1ccc(C2=C(c3ccccc3)C(=O)OC2)cc1 (stereo not drawn)
Stability (Liver microsomes [9]): 5%
IC50 [10]: 4.93 µM
solubility [1]: 537 µg/mL (≈ 1800 µM)
inhibition in vivo at 1 mg/kg (Rattus norvegicus [2]): 56%
AUC(0-t) [3]: 318 ng·h/mL
solubility [4]: 717 µg/mL (≈ 2400 µM)
inhibition in vivo at 0.3 mg/kg (Rattus norvegicus [5]): 72%
Tmax (Rattus norvegicus [11]): 24 min
Cmax [6]: 334 ng/mL
AUC (Rattus norvegicus [12]): 979 ng·h/mL
Stability (Liver microsomes [7]): 35%
Tmax [8]: 18 min
Cmax (Rattus norvegicus [13]): 468 ng/mL

Cc1ccc(-c2ncc(Cl)cc2-c2ccc([S@@+](C)[O-])cc2)cn1
Stability (Liver microsomes [9]): 5%
inhibition [14]: 24.4%
Stability (Liver microsomes [7]): 26%

Cc1ccc(-c2ncc(Cl)cc2-c2ccc([S+](C)[O-])cc2)cn1 (stereo not drawn)
Stability (Liver microsomes [9]): 6%
IC50 [10]: 3.7 µM
solubility [1]: > 1000 µg/mL
AUC(0-t) [3]: 578 ng·h/mL
solubility [4]: > 1000 µg/mL
Tmax (Rattus norvegicus [11]): 18 min
Cmax [6]: 133 ng/mL
AUC (Rattus norvegicus [12]): 803 ng·h/mL
Stability (Liver microsomes [7]): 21%
inhibition in vivo at 3 mg/kg (Rattus norvegicus [15]): 49%
Tmax [8]: 36 min
inhibition in vivo at 1 mg/kg (Rattus norvegicus [16]): 67%
Cmax (Rattus norvegicus [13]): 254 ng/mL

Cc1ccc(-c2ncc(Cl)cc2-c2ccc(S(C)(=O)=O)cc2)cn1 [ETORICOXIB]
Stability (Liver microsomes [9]): 4%
solubility [1]: 104 µg/mL (≈ 290 µM)
AUC(0-t) [3]: 1660 ng·h/mL
solubility [4]: > 1000 µg/mL
Cmax [6]: 427 ng/mL
Stability (Liver microsomes [7]): 6%
inhibition in vivo at 3 mg/kg (Rattus norvegicus [15]): 81%
Tmax [8]: 18 min
inhibition in vivo at 1 mg/kg (Rattus norvegicus [16]): 60%

C[S@@+]([O-])c1ccc(C2=C(c3ccccc3)C(=O)OC2)cc1
Stability (Liver microsomes [9]): 1%
Stability (Liver microsomes [7]): 49%
